High-throughput results (PubChem)
An excerpt weighted towards active compounds, which were near 3% of everything screened.
NPY-Y1 PAM-ag = human NPY-Y1 potentiation or agonism, primary screen | P25929 | NPY-Y1 expressing cells, potentiator/agonist activation | activation, % at 3.6 µM | actives 0.37% (n = 220,000) | AID 1304; in the data active means activation above about 33%, passing the limit was not always enough;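 further: cells stimulated with NPY at EC10 then isoproterenol at EC100; 0% = low agonist plus stimulus and 100% = saturating agonist plus stimulus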
Wee1 degr inh = blocks degradation of human Wee1 kinase | actives 1.2% (n = 220,000) | AID 1321 | HeLa Luc-Wee1K328M stability, luciferase luminescence; 100% = proteasome inhibitor MG132 effect | reporter increase, % at 5 µM;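 active means activation above the mean of all tested compounds plus 3 SD, set per screening run, cut at about 8.8% in these data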;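 further: cells exposed to compound for 20 h before luminescence read; 0% = DMSO alone and 100% = MG132 at 30 µM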
Target sequence (P30291 whole entry K328M): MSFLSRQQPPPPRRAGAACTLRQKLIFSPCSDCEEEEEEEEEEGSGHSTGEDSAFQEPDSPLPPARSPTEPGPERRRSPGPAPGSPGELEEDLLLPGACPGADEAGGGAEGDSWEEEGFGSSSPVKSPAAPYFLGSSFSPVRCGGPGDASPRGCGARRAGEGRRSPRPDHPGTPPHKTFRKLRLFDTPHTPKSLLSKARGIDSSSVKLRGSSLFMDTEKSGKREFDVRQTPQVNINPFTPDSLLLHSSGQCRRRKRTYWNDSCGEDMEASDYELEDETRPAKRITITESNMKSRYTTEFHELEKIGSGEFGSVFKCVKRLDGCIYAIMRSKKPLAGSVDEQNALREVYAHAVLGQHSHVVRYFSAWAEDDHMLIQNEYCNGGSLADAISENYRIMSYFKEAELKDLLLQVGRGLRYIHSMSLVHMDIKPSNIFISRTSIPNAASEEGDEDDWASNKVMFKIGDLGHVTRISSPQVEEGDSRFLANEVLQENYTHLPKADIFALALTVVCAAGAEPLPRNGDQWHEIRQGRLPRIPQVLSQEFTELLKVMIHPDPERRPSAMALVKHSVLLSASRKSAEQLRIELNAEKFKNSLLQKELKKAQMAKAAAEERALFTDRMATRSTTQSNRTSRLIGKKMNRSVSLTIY
Hsp70 activator = Hsp70 transcriptional activation, primary screen; HeLa Hsp70 promoter luciferase reporter, luminescence; scaled: vehicle 0, proteasome-inhibitor control 100%; activation, % at 10 µM; actives 0.04% (n = 200,000); AID 1203;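 active means activation above the mean across all tested compounds plus 3 SD, cutoff set per campaign, cut at about 5.5% in these data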;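 further: 100% = MG132 at 30 µM as the positive control and 0% = DMSO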
NPY2 pot ag = potentiates or activates human NPY-Y2 receptor; cells expressing NPY-Y2, potentiator/agonist read-out; activation, % at 3.6 µM; actives 0.45% (n = 220,000); in the data active means activation above about 27%;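 further: cells stimulated with NPY near EC25 plus isoproterenol at EC100; 0% = vehicle plus submaximal agonist and 100% = vehicle plus saturating agonist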
NPY Y1 blocker = antagonists of human neuropeptide Y receptor Y1; P25929; HEK293-CNG Y1 cells, membrane potential fluorescence; NPY at EC95, then isoproterenol; inhibition, % at 3.6 µM; actives 1% (n = 200,000); AID 1040;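 active means inhibition above the campaign mean inhibition of all tested compounds plus 3 SD, cut at about 20% in these data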;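 further: 0% = DMSO wells given NPY plus isoproterenol and 100% = isoproterenol alone without NPY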
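Material: Y1- and CNG-channel-expressing HEK293 cells / Probe or stimulus: NPY 25 nM then isoproterenol 1 µM plus Ro 20-1724 25 µM / Doses: 3.6 µM single dose, DMSO 0.4% / Schedule: compound incubation 1 h at room temperature, readout 45 min post-stimulation / Signal: membrane potential fluorescence / Benchmarks: isoproterenol-only wells as full block versus NPY-plus-isoproterenol wells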
NPY-Y2 antag = blocks the human neuropeptide Y Y2 receptor; P49146; actives 0.99% (n = 140,000); AID 793; inhibition, % at 2.7 µM; NPY-Y2 expressing cells, antagonist mode;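 further: 0% = vehicle with agonist challenge and 100% = reference antagonist with challenge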
NPY1 antag conf = confirmation of human neuropeptide Y receptor Y1 antagonists. shares compounds with NPY Y1 blocker. HEK293-CNG NPY-Y1, membrane potential fluorescence, cAMP; NPY challenge against isoproterenol-raised cAMP. inhibition, % at 3.6 µM. actives 21% (n = 1,200). AID 1254; in the data active means inhibition above about 20%;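 further: 0% = vehicle with agonist plus stimulus and 100% = stimulus alone without agonist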
NPY2 antag ctr = antagonizes human NPY-Y2, counter-screen to NPY-Y1 antagonists; actives 28% (n = 1,200); inhibition, % at 3.6 µM; shares compounds with NPY Y1 blocker; HEK293 NPY-Y2 CNG membrane potential fluorescence, antagonism; cells given NPY, then isoproterenol;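 further: 0% = DMSO with agonist challenge and 100% = reference antagonist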
* marks the source's active call; other numbers are inactive results; . = no result given; ! = a repeat was not active. Unless noted, no stated cut-off is given here; in the data, active means inhibition above about 17%; inactive means the rest.

SMILES | NPY-Y1 PAM-ag | Wee1 degr inh | Hsp70 activator | NPY2 pot ag | NPY Y1 blocker | NPY-Y2 antag | NPY1 antag conf | NPY2 antag ctr
Cc1cc(S(=O)(=O)N2CCN(c3c(C)cccc3C)CC2)ccc1F | -50 | -3 | 2 | -13 | 21* | 14 | 9 | 12
COc1cccc(C2=NOC(C(=O)NCc3cccs3)C2)c1 (stereo not given) | -13 | 5 | 0 | -48 | 30* | 7 | 3 | 15
COc1ccc(S(=O)(=O)N2CCCCCC2)cc1N(C)S(=O)(=O)c1ccc(C)cc1 | -41 | 0 | -1 | -12 | 0 | 5 | . | .
CN(c1ccc(OCc2nnc(-c3ccccc3)o2)cc1)S(=O)(=O)c1ccccc1 | -55 | -1 | 0 | -16 | 28* | 15 | 12 | 14
COC(=O)[C@@]1(Cc2ccc(OC)cc2)[C@H]2c3cc(C(=O)N(C)C)n(Cc4ccc(OC(F)(F)F)cc4)c3C[C@H]2CN1C(=O)c1ccccc1 | 3 | 2 | 0 | 9 | 35* | 16 | 14 | 6
CC(C)Cn1cc(C(=O)N2CCOCC2)c2c3ccccc3n(C)c2c1=O | -11 | -1 | 0 | -7 | 0 | 4 | . | .
Cc1oc(-c2ccc(Cl)cc2)nc1CN1CCC(C(=O)N2CCN(Cc3ccccc3)CC2)CC1 | -59 | 1 | 0 | -20 | 25* | 17 | 21* | 29*
Cc1ccc2nc3c(cc(C#N)c(=N)n3CCCN3CCOCC3)c(=O)n2c1 | -37 | 1 | 0 | -2 | -6 | 2 | . | .
Cc1nc(SCC(=O)NCc2ccc3c(c2)OCO3)c(C#N)c2c1CCCC2 | -26 | -2 | 1 | 1 | 21* | 13 | 4 | 10
O=C(Cc1ccccc1)Nc1ccccc1N1CCCC1 | -9 | -3 | 0 | -9 | -1 | . | . | .
CCOc1ccccc1CN1CCN(Cc2cccc3nonc23)CC1CCO (stereo not given) | 19 | -2 | -1 | 1 | 29* | . | 3 | 6
CC(CC(=O)NCc1ccccc1)C1CCCO1 (stereo not given) | -1 | 2 | 0 | -10 | 2 | 4 | . | .
O=C(CCc1nc(-c2ccccc2)c(-c2ccccc2)o1)OCc1ccc(Cl)cc1 | -34 | 0 | 0 | -17 | 17 | 13 | . | .
COCCOC(=O)C1=C(C)NC(=O)NC1c1ccc(-c2cc(Cl)ccc2Cl)o1 (stereo not given) | 2 | -5 | 2 | -22 | -10 | . | . | .
O=C(Cc1ccccc1)NNC(=O)Nc1cccc(Cl)c1 | 11 | 4 | 0 | 4 | -2 | 7 | . | .
COc1c(C)cc(C(=O)C2CCCN(C(=O)c3ccc4cc[nH]c4c3)C2)cc1C (stereo not given) | -2 | -2 | 0 | -10 | 8 | . | . | .
O=C1C=C(c2ccccc2)CC(/C=C/c2ccccc2)C1 (stereo not given) | -38 | 2 | 0 | 4 | 23* | 9 | 16 | 10
CC(=O)OCC[N+](C)(C)C | -75 | -2 | 0 | -20 | 27* | 3 | 29* | 18*!
COC(=O)c1c(NC(=O)CSc2nnnn2-c2ccccc2)sc2c1CCC(C)C2 (stereo not given) | -34 | -1 | 0 | 9 | 20* | 14 | 12 | 14
Cc1ccc(NC(=O)CSc2nc3ccccc3c(=O)n2CCCN2CCCCC2)cc1Cl | -70 | -2 | 0 | -60 | 23* | . | 45* | 55*
O=C(Nc1ccccc1N1CCN(c2ccccc2)CC1)c1ccccc1 | -32 | 6 | 0 | -31 | 41* | . | 34* | 20*
Cc1ccc(C)c(OCC(=O)N/N=C/c2c(C)nn(-c3ccccc3)c2Cl)c1 | -5 | 1 | 0 | -18 | 21* | 12 | 5 | 12
C=CCN=C1S/C(=C/c2ccc([N+](=O)[O-])cc2)C(=O)N1CC=C | -26 | 8 | . | -22 | . | . | . | .
OCCC1CN(CC(c2ccccc2)c2ccccc2)CCN1C1CCCC1 (stereo not given) | 1 | -3 | 0 | -19 | 23* | . | 12 | 10
COc1ccc(C(=O)NC(=S)Nc2cccc(Cl)c2N2CCOCC2)cc1[N+](=O)[O-] | 4 | 1 | 0 | 13 | 6 | 4 | . | .
SMILES | NPY-Y1 PAM-ag | Wee1 degr inh | Hsp70 activator | NPY2 pot ag | NPY Y1 blocker | NPY-Y2 antag | NPY1 antag conf | NPY2 antag ctr
COC(=O)c1ccc(NC(=O)CN2CCN(c3ccc(Cl)cc3)CC2)cc1 | 12 | 1 | 0 | -6 | 3 | 7 | . | .
COc1ccc(/C=C/C(=O)NC(C)CCc2ccccc2)cc1OC (stereo not given) | 17 | -1 | 0 | 7 | 8 | . | . | .
NC(=O)COC(=O)CSc1ccc2ccccc2c1 | -39 | 3 | 0 | -34 | 22* | . | 17 | 14
N#Cc1nc(-c2ccccc2F)oc1NCc1cccc2c1OCO2 | -40 | -1 | 0 | -53 | 28* | 14 | 6 | 7
CC(C)CCN1CCN(Cc2cccc3nonc23)CC1CCO (stereo not given) | 5 | -1 | 0 | 4 | 10 | . | . | .
CCOC(=O)c1[nH]c(C)c(C(=O)OCC(=O)NC(=O)NC(C)(C)C)c1C | -7 | -1 | 0 | -8 | 21* | 0 | 0 | 2
O=C(c1ccc([N+](=O)[O-])cc1[N+](=O)[O-])N1CCCC1 | 1 | 0 | 0 | -12 | 0 | . | . | .
Cc1cc2cc(C)c(NCCNC(=O)c3ccccc3)nc2cc1C | -59 | 2 | 0 | -53 | 46* | . | 32* | 37*
CCn1c(Sc2nc(C)nc3scc(-c4cccs4)c23)n[nH]c1=O | -3 | -4 | 0 | -2 | 21* | 2 | 7 | 37*
COc1cccc(NC(=O)c2ccc(NCCCN3CCC(C)CC3)c([N+](=O)[O-])c2)c1 | 18 | -3 | 0 | 14 | 0 | . | . | .
Cc1cccn2c(CNC3CCCc4ccccc43)c(C(=O)N3CCCCC3)nc12 (stereo not given) | -5 | -2 | 0 | -24 | 24* | . | 8 | 6
COC(=O)c1sccc1NC(=O)CSc1cccc(Cl)c1Cl | -34 | -1 | 0 | -30 | 24* | 12 | 6 | 9
CN(Cc1ccccc1)CC(O)COc1ccc(CNCc2ccc(Cl)s2)cc1 (stereo not given) | -34 | 2 | 0 | -24 | 29* | . | 20* | 30*
Cc1ccc(OCc2nc(C#N)c(N3CCCCC3)o2)cc1 | -15 | 1 | . | -34 | . | . | . | .
CCNC(=O)C(=O)NCC1OCCCN1S(=O)(=O)c1cccs1 (stereo not given) | 14 | 4 | 0 | 4 | 6 | 1 | . | .
CCOc1nc(SCCOc2ccc(C)cc2)nc(N(C)C)n1 | -48 | 3 | 0 | -14 | 12 | 11 | . | .
